Screens (PubChem BioAssay)
An excerpt weighted towards active compounds, which were near 9.4% of everything screened.
Beta apoptosis = inhibitors of cytokine-induced beta cell apoptosis, primary screen, luminescence | INS-1E cytokine-induced death, ATP luminescence, 48 h; percent of positive-control rescue, neutral wells zero | protection from apoptosis, % (concentration not given with the values) | 0.8% of 300,000 active;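 active means Every replicate reaches about 75%, or at least half do and their mean reaches it too, limit read from the data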;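 further: 0% = cytokine-treated negative control wells and 100% = positive control rescue; higher means more ATP so stronger rescue from cytokine killing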
CSC inhib = cancer stem cell viability inhibitors, primary screen, luminescence; AID 2717, 2010; inhibition, % at 7.5 µM; 1.1% of 300,000 active; cancer stem cell-like cells viability; in the data active means inhibition above about 75%; tested in HMLE shEcad cells
SKKanGAS inh = S. pyogenes SKKanGAS growth inhibitors in kanamycin, primary screen, streptokinase expression inhibitor project, SKKanGAS strain, BacTiter-Glo luminescence | inhibition, % at 7.5 µM | 1.3% of 300,000 active | 6 h;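 active means mean replicate score, as percent of positive control median, at least 50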;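 further: strain carries kanamycin resistance gene driven by streptokinase promoter and grows in 40 µg/ml kanamycin; loss of luminescence reflects streptokinase promoter inhibition or plain growth inhibition; 0% = median of DMSO wells and 100% = positive control at its reference dose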
Lmaj promast = Leishmania major promastigote growth inhibition, primary screen; inhibition, % at 10 µM; Leishmania major promastigotes, resazurin fluorescence viability; AID 1063, 2008; 9% of 200,000 active; in the data active means inhibition above about 50%;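 further: promastigotes grown with compound for 44 hours at 28 °C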
T cruzi inh = inhibitors of intracellular T. cruzi growth, primary screen, luminescence, NIH3T3 host cells. AID 1885, 2009. inhibition, % (concentration not given with the values). T. cruzi beta-gal in NIH3T3, 90 h. 1.4% of 300,000 active;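 active means mean inhibition across valid replicates above about 55%, limit read from the data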;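 further: signal also drops with host cell toxicity which is not excluded here; 0% = plate median of DMSO wells and 100% = zero luminescence signal; higher percent means less beta-gal luminescence so fewer parasites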
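System: mouse NIH/3T3 fibroblasts infected with β-gal-expressing T. cruzi Tulahuen C4 / Input: NIH/3T3 cells, 5,000 per well / Buffer or medium: Low-serum DMEM with 2% FBS / Probe or stimulus: 5000 reporter trypomastigotes per well / Schedule: ≥90 h infection period, 3 h prior cell attachment / Measured by: GalScreen luminescence, 60 min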
Mdm2-MdmX inh = inhibitors of human Mdm2-MdmX association, primary screen, cell-based, luminescence, split luciferase, SaOS-2, uHTS. Protein Mdm4 (Homo sapiens) + E3 ubiquitin-protein ligase Mdm2 (Homo sapiens), …. SaOS-2 split-luciferase Mdm2/MdmX complementation. inhibition, % at 8 µM. 3% of 330,000 active;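 active means inhibition of at least 50% at 8 µM in the primary screen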
Active calls of the source: *; . = no result shown.

SMILES	Beta apoptosis	CSC inhib	SKKanGAS inh	Lmaj promast	T cruzi inh	Mdm2-MdmX inh
Cc1cc(C)nc(/N=C(\N)N(Cc2ccccc2)Cc2ccccc2)n1	5	-1	5	90*	16	23
O=C(Nc1ccccc1)C1=C(c2ccccc2)S(=O)(=O)CCS1(=O)=O	.	.	-29	-1	69*	.
O=C(NNC(=O)C1CCN(Cc2cccc(F)c2)CC1)c1cccs1	-6	-5	-3	-7	-10	2
O=C(/C=C/c1ccc(-c2ccccc2[N+](=O)[O-])o1)c1ccco1	-6	3	-20	59*	3	9
O=C(CN1CCCCCC1)Nc1ccc(Br)cc1	-3	-10	-4	1	1	-39
COc1ccc(C(=O)NCC(=O)N/N=C/c2cn(C)c3ccccc23)cc1OC	14	-13	.	.	.	-15
O=C(CN(Cc1ccco1)C(=O)CCC(=O)Nc1nccs1)NCc1ccccc1	1	-2	2	-9	-12	6
COc1ccc(C(=O)C[n+]2ccc3c(c2)nc(-c2ccccc2)n3C)cc1	0	-6	0	68*	-13	-17
COc1ccccc1N1CCN(CC(O)COc2ccc(C)cc2C)CC1 (stereo not given)	2	0	0	.	25	23
Cc1cc(NC(=O)c2ccc([N+](=O)[O-])o2)ccc1NC(=O)c1ccco1	.	.	-14	100*	44	.
Cc1cccc(NC(=O)CN2C(=S)NC(C)(C)CC2C)c1 (stereo not given)	-4	-11	-4	54*	-10	7
CC(=O)OCC(=O)N1N=C(c2ccc3ccccc3c2)CC1c1ccccc1 (stereo not given)	-3	3	-5	86*	6	-23
Cc1ccc(C)c(NC(=O)CSc2ncnc3nc[nH]c23)c1	-4	2	-4	-9	-12	6
Cc1ccc(S(=O)(=O)N2CCOCC2)cc1C(=O)N1c2ccccc2Sc2ccccc21	.	-2	-11	99*	-10	16
Cc1ccc(NC(=S)N(CCCN2CCN(C)CC2)Cc2cccs2)cc1C	-9	11	1	34	7	8
O=[N+]([O-])c1ccc(-n2nnnc2-c2ccccc2)c([N+](=O)[O-])c1	-7	63	-2	100*	62*	.
COc1ccc(C(=O)NCCS(=O)(=O)N2CCN(C(=O)c3ccco3)CC2)cc1	1	.	-6	.	-5	8
CCN(CC)c1nc2c(c(=O)n(C)c(=O)n2C)n1CC(=O)c1ccccc1	-2	3	19	.	2	6
COc1cccc(NC(=O)C2CC(=O)n3cnnc3S2)c1 (stereo not given)	-2	.	.	4	.	-30
CCOC(=O)C1CCN(CCC(=O)Nc2ccccc2Cl)CC1	-1	-7	0	78*	0	14
Cc1ccc(Cn2ccsc2=NC(=O)COC(=O)c2ccc(NC(=O)CC#N)cc2)cc1	-1	.	7	.	9	15
Cc1ccccc1NS(=O)(=O)c1ccc(C)c(C(=O)N2CCOCC2)c1	.	-3	52*	.	-5	15
COc1ccccc1C(=O)NC(=S)/C=C1/N(C)c2ccccc2C1(C)C	66	6	9	78*	47	24
Cc1cccc(N(C(=O)CCC(=O)Nc2cc(C)on2)C(C(=O)NC2CCCC2)c2ccc(C)o2)c1 (stereo not given)	-5	.	1	89*	11	29
Cc1cc(SCC(=O)c2cccs2)n2nc(C)c(-c3ccc(Cl)cc3)c2n1	26	78*	28	7	15	47
SMILES	Beta apoptosis	CSC inhib	SKKanGAS inh	Lmaj promast	T cruzi inh	Mdm2-MdmX inh
S=C(NCc1ccncc1)Nc1cccc(Cl)c1	-5	-7	-5	12	-17	-36
CNC(=S)Nc1cccc(-c2cnc3ccccc3n2)c1	-8	0	1	.	10	-13
COc1ccccc1N1CCN(C(=O)COc2ccc(C)cc2Br)CC1	-5	3	3	2	5	23
CCOc1ccc(NC(=O)CCC(=O)c2ccc(-c3ccccc3)cc2)cc1	-1	3	0	50*	-15	8
O=C(O)CSCC(=O)N1CCN(S(=O)(=O)c2cc(Cl)cc(Cl)c2)CC1	2	-20	2	.	-24	21
c1csc(COc2ccccc2CNC2CCCCC2)c1	10	.	5	81*	-16	41
CCOC(=O)c1c(CN2CCCCC2)n(C)c2cc(Br)c(OC)cc12	10	1	1	99*	38	-27
O=C(NCCO)C(=O)Nc1cc2c3c(c1)CC(=O)N3CCC2	-1	10	1	.	-22	-52
Cc1ccc(Sc2cc(C(=O)NCCCN(C)C)c3ccccc3n2)cc1	-2	3	4	.	56*	11
CCC(C)NC(=S)N(CCc1ccccc1)Cc1cc2cc(OC)c(OC)cc2[nH]c1=O (stereo not given)	-3	2	22	33	28	8
CSc1cccc(NC(=O)C(=O)NCc2ccccc2)c1	-4	-14	-2	.	-8	26
CCOC(=O)Cn1c(=N)n(CCOc2ccc(OC)cc2)c2ccccc21	-7	-12	2	-1	-12	16
Cc1cccc(CS(=O)(=O)Cc2ccc(C(=O)NCc3ccco3)o2)c1	0	-10	-1	80*	4	-19
CCOC(=O)CNC(=O)Cn1cnc2c(cnn2-c2ccc(C)cc2)c1=O	1	4	-17	.	-8	-10
COc1cccc(Nc2ccccc2C(=O)O)c1	-2	-2	4	-4	-8	-19
COc1ccc(-c2cnnc(N/N=C/c3ccc(O)c(OC)c3)n2)cc1	26	57	0	54*	-9	26
CCc1nn(CCCC(=O)NCc2ccccc2Br)c(=O)c2cc3occc3n12	1	-7	59*	.	8	27
COc1cccc(NC(=O)CC(=O)c2ccccc2)c1	-5	-3	1	.	-12	-28
COc1ccc(-c2noc3c2-c2nc(-c4ccccc4F)sc2CC3)cc1	4	65	1	.	-16	-3
